Experimental data: ChEMBL document CHEMBL5715938, “The protein kinase Cbeta-selective inhibitor, Enzastaurin (LY317615.HCl), suppresses signaling through the AKT pathway, induces apoptosis, and suppresses growth of human colon cancer and glioblastoma xenografts” (Cancer Res, 2005)
Active and inactive are the calls of the source. No cut-off for these calls is given here.

Legend:
[1] = Plasma concentration in athymic nude mouse xenografted with human HCT-116 cells at 75 mg/kg, po administered twice daily measured after 1 hr by LC-MS analysis; assay type: ADME, organism-based
Outline: (§1)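 Female athymic nude mice, 6–8 weeks old, received 5 million HCT116 cells s.c. in the flank in 1:1 serum-free medium and matrigel (n = 9 per group). Dosing began at a group mean tumor volume of 100 mm³: 75 mg/kg twice daily by gavage, suspended in 10% acacia in water. Plasma was taken on days 1 and 21 at 0.5–12 h post-dose and measured by LC-MS/MS.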

[2] = system: HCT-116; assay: Antitumor activity against human HCT-116 cells xenografted in athymic nude mouse assessed as reduction in GSK3beta phosphorylation at serine 9 residue at 75 mg/kg, po administered twice daily by Western blotting analysis; assay type: functional, organism-based; settings: time <= 8.0 hrs, TDE = time-dependent effect
[3] = system: NCI-H322M; assay: Antiproliferative activity against human NCI-H322M cells assessed as reduction in cell growth upto 10 uM measured after 6 days by propidium iodide staining based analysis; assay type: functional; settings: time 6.0 day
Outline: (§2)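 ATCC-sourced lines grown without antibiotics; 1,000 cells/well in 1% FBS medium, refed ±drug on days 1 and 4 over a 6-day course. On day 7, propidium iodide (10 μg/mL in D-PBS) read after 30 min for nonviable cells, plate frozen at -80°C 2 h, thawed and reread; proliferative index = postfreeze minus prefreeze signal.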

[4] = target: Protein kinase C iota type (Homo sapiens) (UniProt P41743); assay: Inhibition of PKCIota (unknown origin) at 1 micromol/L relative to control; settings: dose 1.0 µmol/L
Outline: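 Commercial kinase profiling panel run by the provider's protocol at a single inhibitor concentration of 1 µmol/L. Activity expressed as percent of kinase activity without inhibitor.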

[5] = target: Mitogen-activated protein kinase 13 (Homo sapiens) (UniProt O15264); assay: Inhibition of SAPK4 (unknown origin) at 1 micromol/L relative to control; settings: dose 1.0 µmol/L
Outline: (§3)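 Commercial kinase profiler panel run to the provider's protocol, with the compound tested at 1 µmol/L. Activity is expressed as percent of kinase activity without compound.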

[6] = target: Mitogen-activated protein kinase 11 (Homo sapiens) (UniProt Q15759); assay: Inhibition of SAPK2b (unknown origin) at 1 micromol/L relative to control; settings: dose 1.0 µmol/L; outline: as §3
[7] = target: Serine/threonine-protein kinase AKT (Homo sapiens) (UniProt P31751+Q9Y243+P31749); assay: Inhibition of AKT phosphorylation at Thr308 residue in human HCT-116 cells at 1 micromol/L upto 4 hrs by Western blotting analysis; assay type: cell-based; settings: dose 1.0 µmol/L
Outline: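 Cultured tumor cells treated with 1 μmol/L drug; lysates in cell extraction buffer with protease inhibitors, western blotted with phospho-specific antibodies (pGSK3β Ser9, pAKT Thr308, phospho-ERK) alongside total GSK3β/AKT.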

[8] = Plasma concentration in athymic nude mouse xenografted with human HCT-116 cells at 75 mg/kg, po administered twice daily measured after 2 hrs by LC-MS analysis; assay type: ADME, organism-based; outline: as §1
[9] = system: U-87 MG; assay: Antitumor activity against human U-87 MG cells xenografted in athymic nude mouse assessed as reduction in GSK3beta phosphorylation at serine 9 residue at 75 mg/kg, po administered twice daily measured after 2 to 8 hrs by ELISA method relative to control; assay type: functional, U-87MG ATCC; set-up: scale not given: the % may be the effect or the level left; settings: time 2-8 hrs
Outline: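 U87MG-bearing nude mice, 75 mg/kg twice daily by gavage; on day 21 tumors harvested 2, 4 or 8 h post-dose, lysates measured by pGSK3β Ser9 ELISA versus vehicle tumors; Dunnett's method, ANOVA.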

[10] = target: Glycogen synthase kinase-3 beta (Homo sapiens) (UniProt P49841); settings: U-87 MG, dose 1.0 µmol/L, time <= 4.0 hrs
[11] = Antitumor activity against human HCT116 cells implanted in athymic nude mouse assessed as reduction in GSK3beta phosphorylation at serine 9 residue at 75 mg/kg, po administered twice daily measured after 2 to 4 hrs by ELISA method relative to control; set-up: scale not given: the % may be the effect or the level left; settings: time 2-4 hrs
[12] = system: ACHN; assay: Antiproliferative activity against human ACHN cells assessed as reduction in cell growth upto 10 uM measured after 6 days by propidium iodide staining based analysis; assay type: functional; settings: time 6.0 day; outline: as §2
[13] = target: Mitogen-activated protein kinase 12 (Homo sapiens) (UniProt P53778); assay: Inhibition of SAPK3 (unknown origin) at 1 micromol/L relative to control; settings: dose 1.0 µmol/L; outline: as §3
[14] = system: NCI-H460; assay: Antiproliferative activity against human NCI-H460 cells assessed as reduction in cell growth upto 10 uM measured after 6 days by propidium iodide staining based analysis; assay type: functional; settings: time 6.0 day; outline: as §2
[15] = system: BT-549; assay: Antiproliferative activity against human BT-549 cells assessed as reduction in cell growth upto 10 uM measured after 6 days by propidium iodide staining based analysis; assay type: functional; settings: time 6.0 day; outline: as §2
[16] = target: Protein kinase C gamma type (Homo sapiens, UniProt P05129); assay: Inhibition of recombinant human PKCgamma using myelin basic protein as substrate incubated for 60 mins in presence of […] and ATP by microbeta scintillation counter analysis
Outline: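 Radiometric filter-plate assay with recombinant human PKCγ (128 pmol/L) phosphorylating myelin basic protein (0.25 mg/mL). Buffer: 90 mmol/L HEPES pH 7.5, 5 mmol/L MgCl2, 100 µmol/L CaCl2, phosphatidylserine, diacylglycerol, 0.001% Triton X-100, 4% DMSO, 30 µmol/L ATP plus 32P-ATP. Enzyme added to start; ran 60 min at room temperature; H3PO4 quench; phosphocellulose capture. IC50 from a three-variable logistic fit to a 10-point series, 1–2,000 nmol/L.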

[17] = system: HOP-62; assay: Antiproliferative activity against human HOP-62 cells assessed as reduction in cell growth upto 10 uM measured after 6 days by propidium iodide staining based analysis; assay type: functional; settings: time 6.0 day; outline: as §2
[18] = system: MOLT-4; assay: Antiproliferative activity against human MOLT-4 cells assessed as reduction in cell growth upto 10 uM measured after 6 days by propidium iodide staining based analysis; assay type: functional; settings: time 6.0 day; outline: as §2
[19] = system: HCT-116; assay: Antitumor activity against human HCT-116 cells xenografted in athymic nude mouse assessed as reduction in GSK3beta phosphorylation at serine 9 residue at 75 mg/kg, po administered twice daily measured after 2 hrs by ELISA method relative to control; assay type: functional; set-up: scale not given: the % may be the effect or the level left
Outline: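 HCT116-bearing nude mice, 75 mg/kg by gavage; tumors and PBMCs harvested 0.5, 2, 4, 8 h post-dose, n = 5 per time point. PBMCs from five mice pooled via CPT tube. Lysates assayed by pGSK3β Ser9 immunometric ELISA (tumor 400–600 μg, PBMC 50–100 μg protein/well); percent of vehicle control, Dunnett/ANOVA.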

[20] = system: DU-145; assay: Antiproliferative activity against human DU-145 cells assessed as reduction in cell growth upto 10 uM measured after 6 days by propidium iodide staining based analysis; assay type: functional; settings: time 6.0 day; outline: as §2
[21] = target: Serine/threonine-protein kinase N2 (Homo sapiens) (UniProt Q16513); assay: Inhibition of PRK2 (unknown origin) at 1 micromol/L relative to control; settings: dose 1.0 µmol/L; outline: as §3
[22] = target: RAC-alpha serine/threonine-protein kinase (Homo sapiens) (UniProt P31749); assay: Inhibition of PKBalpha (unknown origin) at 1 micromol/L relative to control; settings: dose 1.0 µmol/L; outline: as §3
[23] = system: T47D; assay: Antiproliferative activity against human T47D cells assessed as reduction in cell growth upto 10 uM measured after 6 days by propidium iodide staining based analysis; assay type: functional; settings: time 6.0 day; outline: as §2

Serine/threonine-protein kinase N2 (Homo sapiens), sequence (Q16513 whole entry, looked up): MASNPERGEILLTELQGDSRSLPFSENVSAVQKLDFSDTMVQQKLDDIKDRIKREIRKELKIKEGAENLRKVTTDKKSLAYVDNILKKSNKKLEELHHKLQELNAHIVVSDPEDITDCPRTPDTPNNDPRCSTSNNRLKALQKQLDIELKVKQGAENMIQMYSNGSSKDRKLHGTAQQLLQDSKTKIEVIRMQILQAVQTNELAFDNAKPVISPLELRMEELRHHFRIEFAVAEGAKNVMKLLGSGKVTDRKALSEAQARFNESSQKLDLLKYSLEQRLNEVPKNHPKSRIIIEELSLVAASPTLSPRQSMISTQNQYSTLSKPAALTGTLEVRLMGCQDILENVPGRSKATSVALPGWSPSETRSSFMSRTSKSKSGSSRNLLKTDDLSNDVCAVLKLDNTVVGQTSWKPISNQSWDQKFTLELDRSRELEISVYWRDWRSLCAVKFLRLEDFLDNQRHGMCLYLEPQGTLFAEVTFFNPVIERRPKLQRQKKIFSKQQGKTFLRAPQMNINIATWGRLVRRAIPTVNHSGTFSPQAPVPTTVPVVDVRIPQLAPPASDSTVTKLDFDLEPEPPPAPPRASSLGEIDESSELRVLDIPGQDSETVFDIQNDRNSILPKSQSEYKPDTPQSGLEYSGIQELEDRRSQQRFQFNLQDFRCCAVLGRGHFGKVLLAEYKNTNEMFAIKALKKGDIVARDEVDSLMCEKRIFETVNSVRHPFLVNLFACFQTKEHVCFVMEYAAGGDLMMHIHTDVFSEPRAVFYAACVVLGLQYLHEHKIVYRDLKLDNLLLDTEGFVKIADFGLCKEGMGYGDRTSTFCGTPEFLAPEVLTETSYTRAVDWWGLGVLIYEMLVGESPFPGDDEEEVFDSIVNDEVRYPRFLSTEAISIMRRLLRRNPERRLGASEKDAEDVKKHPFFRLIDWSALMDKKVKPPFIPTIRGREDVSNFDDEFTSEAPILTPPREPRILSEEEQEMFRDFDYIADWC
RAC-alpha serine/threonine-protein kinase (Homo sapiens), sequence (P31749 whole entry): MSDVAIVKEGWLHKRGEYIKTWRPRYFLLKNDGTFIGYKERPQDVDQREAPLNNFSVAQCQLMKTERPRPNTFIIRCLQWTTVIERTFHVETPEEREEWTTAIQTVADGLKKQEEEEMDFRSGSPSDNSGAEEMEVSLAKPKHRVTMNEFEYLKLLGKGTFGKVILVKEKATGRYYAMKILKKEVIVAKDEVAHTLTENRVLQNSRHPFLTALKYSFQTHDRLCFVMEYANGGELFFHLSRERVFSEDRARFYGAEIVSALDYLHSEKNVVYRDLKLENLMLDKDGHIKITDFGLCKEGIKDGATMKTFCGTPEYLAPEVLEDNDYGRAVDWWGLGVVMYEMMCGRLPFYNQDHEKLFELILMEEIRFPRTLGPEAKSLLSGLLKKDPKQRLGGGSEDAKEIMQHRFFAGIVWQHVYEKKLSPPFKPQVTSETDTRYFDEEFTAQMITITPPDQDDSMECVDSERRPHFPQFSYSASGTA
Serine/threonine-protein kinase AKT (Homo sapiens), sequence (P31749 whole entry, looked up): as the sequence (P31749 whole entry) above
Serine/threonine-protein kinase AKT (Homo sapiens), sequence (P31751 whole entry, looked up): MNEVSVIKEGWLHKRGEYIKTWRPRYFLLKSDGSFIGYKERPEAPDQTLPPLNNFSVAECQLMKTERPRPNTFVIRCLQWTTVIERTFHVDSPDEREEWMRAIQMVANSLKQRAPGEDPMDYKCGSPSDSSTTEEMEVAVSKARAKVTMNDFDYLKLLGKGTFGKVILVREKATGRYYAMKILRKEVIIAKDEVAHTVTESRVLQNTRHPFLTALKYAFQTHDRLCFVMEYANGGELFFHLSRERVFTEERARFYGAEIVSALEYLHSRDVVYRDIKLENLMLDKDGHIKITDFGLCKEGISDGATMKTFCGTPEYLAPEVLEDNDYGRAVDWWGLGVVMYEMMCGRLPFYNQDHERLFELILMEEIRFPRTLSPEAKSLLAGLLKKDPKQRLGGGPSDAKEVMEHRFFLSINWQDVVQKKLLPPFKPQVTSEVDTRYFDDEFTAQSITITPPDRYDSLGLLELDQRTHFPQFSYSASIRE
Serine/threonine-protein kinase AKT (Homo sapiens), sequence (Q9Y243 whole entry, looked up): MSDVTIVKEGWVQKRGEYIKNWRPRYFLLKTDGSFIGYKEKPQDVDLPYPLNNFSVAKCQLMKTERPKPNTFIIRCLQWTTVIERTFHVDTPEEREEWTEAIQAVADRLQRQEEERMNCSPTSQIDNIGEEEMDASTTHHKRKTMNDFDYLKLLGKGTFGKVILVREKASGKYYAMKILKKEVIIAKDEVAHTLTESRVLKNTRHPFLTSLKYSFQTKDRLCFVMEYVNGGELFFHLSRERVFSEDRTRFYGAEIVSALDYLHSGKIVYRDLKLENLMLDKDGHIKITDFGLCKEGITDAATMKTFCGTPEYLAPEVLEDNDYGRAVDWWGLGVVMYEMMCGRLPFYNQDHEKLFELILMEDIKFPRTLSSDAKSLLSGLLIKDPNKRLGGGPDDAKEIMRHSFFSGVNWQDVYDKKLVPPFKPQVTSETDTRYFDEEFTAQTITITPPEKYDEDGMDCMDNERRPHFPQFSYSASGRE
Glycogen synthase kinase-3 beta (Homo sapiens), sequence (P49841 whole entry, looked up): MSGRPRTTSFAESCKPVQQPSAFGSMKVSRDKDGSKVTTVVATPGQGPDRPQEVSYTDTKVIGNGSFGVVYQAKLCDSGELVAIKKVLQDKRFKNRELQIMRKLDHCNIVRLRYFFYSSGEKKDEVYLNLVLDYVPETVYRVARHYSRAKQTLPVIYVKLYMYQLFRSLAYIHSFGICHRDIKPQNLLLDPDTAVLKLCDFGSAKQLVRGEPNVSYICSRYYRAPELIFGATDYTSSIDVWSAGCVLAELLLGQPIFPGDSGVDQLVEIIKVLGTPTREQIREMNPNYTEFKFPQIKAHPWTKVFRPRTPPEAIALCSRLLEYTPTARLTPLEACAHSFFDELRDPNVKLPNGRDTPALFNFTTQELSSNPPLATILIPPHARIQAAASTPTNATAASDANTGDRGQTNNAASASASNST
Mitogen-activated protein kinase 11 (Homo sapiens), sequence (Q15759 whole entry): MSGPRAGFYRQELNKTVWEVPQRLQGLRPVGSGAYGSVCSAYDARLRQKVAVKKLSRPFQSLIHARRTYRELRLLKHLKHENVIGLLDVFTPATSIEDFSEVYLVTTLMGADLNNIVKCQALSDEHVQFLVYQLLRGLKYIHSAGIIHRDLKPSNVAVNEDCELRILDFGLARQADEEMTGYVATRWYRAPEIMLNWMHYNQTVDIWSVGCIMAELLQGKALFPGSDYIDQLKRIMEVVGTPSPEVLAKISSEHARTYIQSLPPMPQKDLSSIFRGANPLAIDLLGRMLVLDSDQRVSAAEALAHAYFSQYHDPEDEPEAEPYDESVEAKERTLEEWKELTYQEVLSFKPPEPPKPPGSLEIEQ
Protein kinase C iota type (Homo sapiens), sequence (P41743 whole entry): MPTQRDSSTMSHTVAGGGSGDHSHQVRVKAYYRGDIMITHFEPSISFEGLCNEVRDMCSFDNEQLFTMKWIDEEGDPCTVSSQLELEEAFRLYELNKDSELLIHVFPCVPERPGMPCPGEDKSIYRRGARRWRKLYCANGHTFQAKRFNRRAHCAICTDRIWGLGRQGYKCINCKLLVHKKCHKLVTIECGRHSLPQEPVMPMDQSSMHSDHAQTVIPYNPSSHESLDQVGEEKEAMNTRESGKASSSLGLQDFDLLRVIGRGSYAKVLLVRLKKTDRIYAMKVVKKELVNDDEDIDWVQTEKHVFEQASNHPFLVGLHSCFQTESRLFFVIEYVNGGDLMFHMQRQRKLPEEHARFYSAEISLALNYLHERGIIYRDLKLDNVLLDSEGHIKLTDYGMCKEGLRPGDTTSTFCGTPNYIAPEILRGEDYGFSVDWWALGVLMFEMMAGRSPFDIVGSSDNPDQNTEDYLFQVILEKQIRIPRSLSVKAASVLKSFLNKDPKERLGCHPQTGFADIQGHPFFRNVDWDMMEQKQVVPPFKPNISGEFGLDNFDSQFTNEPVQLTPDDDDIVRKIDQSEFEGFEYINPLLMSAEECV
Mitogen-activated protein kinase 13 (Homo sapiens), sequence (O15264 whole entry): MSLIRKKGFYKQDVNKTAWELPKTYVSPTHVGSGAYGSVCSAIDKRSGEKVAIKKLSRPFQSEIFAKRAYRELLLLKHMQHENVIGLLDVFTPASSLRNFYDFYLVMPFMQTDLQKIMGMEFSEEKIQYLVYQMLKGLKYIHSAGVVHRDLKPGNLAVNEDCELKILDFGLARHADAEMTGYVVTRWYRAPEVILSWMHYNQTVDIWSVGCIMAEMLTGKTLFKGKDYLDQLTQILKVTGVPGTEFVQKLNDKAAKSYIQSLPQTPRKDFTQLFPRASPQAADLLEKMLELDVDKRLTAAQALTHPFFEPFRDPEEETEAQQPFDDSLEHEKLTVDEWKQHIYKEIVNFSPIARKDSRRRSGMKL

For `Cl.Cn1cc(C2=C(c3cn(C4CCN(Cc5ccccn5)CC4)c4ccccc34)C(=O)NC2=O)c2ccccc21` [ENZASTAURIN HYDROCHLORIDE], the concentration at 1 h [1] was 3000 nM, the Activity [2] was “Tde” and the Activity [3] was “inactive”. For the same molecule, the % control activity [4] was 91%, the % control activity [5] was 97% and the % control activity [6] was 96%. For the same molecule, the inhibition [7] was “Active”, the concentration at 2 h [8] was 2000 nM and the Activity [9] was >50%. The inhibition [10] was “Active”, the Activity [11] was >60% and the Activity [12] was “inactive”. The % control activity [13] was 88%, the Activity [14] was “inactive” and the Activity [15] was “inactive”. For the same molecule, the IC50 [16] was 83 nM, the Activity [17] was “inactive” and the Activity [18] was “Active”. The Activity [19] was 80%, the Activity [20] was “inactive” and the % control activity [21] was 88%. The % control activity [22] was 75% and the Activity [23] was “inactive”.
